According to ChEMBL document CHEMBL1148112, “Inhibition of tumor-promoting effects by poricoic acids G and H and other lanostane-type triterpenes and cytotoxic activity of poricoic acids A and G from Poria cocos” (J Nat Prod, 2002):

What was measured:
Raji [1] = assay: Inhibition of 12-O-tetradecanoylphorbol-13-acetate induced EBV-early antigen activation in human Raji cells assessed as EA activation at 1000 molar ratio after 48 hrs by indirect immunofluorescence method relative to TPA; assay type: cell-based; parameters: scale not given: the % may be the effect or the level left; settings: human gammaherpesvirus 4
Method in brief: (§1)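 Raji cells (EBV genome-carrying, nonproducer) at 1 × 10^6/mL in 10% FBS RPMI 1640, incubated 37 °C for 48 h with n-butyric acid (4 mM) plus 32 pmol TPA (20 ng/mL), compound added in DMSO. EA-positive cells detected by indirect immunofluorescence using NPC patient sera; at least 500 cells counted, run twice, expressed relative to butyric acid + TPA control.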

Raji [2] = assay: Inhibition of 12-O-tetradecanoylphorbol-13-acetate induced EBV-early antigen activation in human Raji cells assessed as EA activation at 500 molar ratio after 48 hrs by indirect immunofluorescence method relative to TPA; assay type: cell-based; parameters: scale not given: the % may be the effect or the level left; settings: human gammaherpesvirus 4; method in brief: as §1
Raji [3] = assay: Inhibition of 12-O-tetradecanoylphorbol-13-acetate induced EBV-early antigen activation in human Raji cells assessed as EA activation at 100 molar ratio after 48 hrs by indirect immunofluorescence method relative to TPA; assay type: cell-based; settings: human gammaherpesvirus 4; method in brief: as §1
Raji [4] = assay: Inhibition of 12-O-tetradecanoylphorbol-13-acetate induced EBV-early antigen activation in human Raji cells assessed as EA activation at 10 molar ratio after 48 hrs by indirect immunofluorescence method relative to TPA; assay type: cell-based; settings: human gammaherpesvirus 4; method in brief: as §1
[5] = Cytotoxicity against human Raji cells assessed as cell viability at 1000 molar ratio; assay type: cell-based; settings: read-out: Activity
[6] = Growth inhibition of human NCI60 cells after 48 hrs by sulforhodamine B assay; assay type: functional; settings: NCI60, 48 h
Method in brief: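 NCI 60-cell panel (lung, colon, melanoma, renal, ovarian, brain, leukemia), continuous 48 h exposure, at least five 10-fold dilutions from a top concentration of 10^-4 M; cell growth estimated by sulforhodamine B protein staining.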

| SMILES | Activity (Raji [1]) | Activity (Raji [2]) | Remaining EA activation relative to TPA control (Raji [3]) | EA activation relative to TPA control (Raji [4]) | viability at 1000 molar ratio [5] | GI50 [6] |
| --- | --- | --- | --- | --- | --- | --- |
| C=C(CC[C@@H](C(=O)O)[C@H]1[C@H](O)C[C@@]2(C)C3=CC[C@H]4C(C)(C)[C@H](O)CC[C@]4(C)C3=CC[C@]12C)C(C)(C)O | 0% | 13.2% | 51.6% | 79.4% | 70% | – |
| C=C(C)[C@@H]1CCC2=C(CC[C@]3(C)[C@@H]([C@@H](CCC=C(C)C)C(=O)O)[C@H](O)C[C@@]23C)[C@@]1(C)CCC(=O)O [PORICOIC ACID G] | 0% | 16% | 55.9% | 82.8% | 70% | – |
| C=C(CC[C@@H](C(=O)O)[C@H]1[C@H](O)C[C@@]2(C)C3=CC[C@@H](C(=C)C)[C@](C)(CCC(=O)O)C3=CC[C@]12C)C(C)C [PORICOIC ACID A] | 0% | 18.5% | 58.9% | 83.8% | 70% | 15 µM |
| C=C(CC[C@@H](C(=O)O)[C@H]1[C@H](O)C[C@@]2(C)C3=CC[C@H]4C(C)(C)C(=O)CC[C@]4(C)C3=CC[C@]12C)C(C)C [POLYPORENIC ACID B] | 0% | 26.3% | 68.7% | 92.6% | 70% | – |
| COC(=O)[C@]1(C)CCC[C@]2(C)c3ccc(C(C)C)cc3CC[C@@H]12 [METHYL DEHYDROABIETATE] | 0% | 23.2% | 68.3% | 91.6% | 60% | – |
| C=C(CC[C@@H](C(=O)O)[C@H]1[C@H](O)C[C@@]2(C)C3=C(CC[C@]12C)[C@@](C)(CCC(=O)O)[C@H](C(=C)C)CC3)C(C)C [PORICOIC ACID H] | 0% | 15.7% | 53.8% | 80.8% | 70% | – |
| C=C(CC[C@@H](C(=O)O)[C@H]1[C@H](O)C[C@@]2(C)C3=CC[C@H]4C(C)(C)[C@H](O)CC[C@]4(C)C3=CC[C@]12C)C(C)C | 0% | 25.5% | 67% | 93.8% | 70% | – |
| C=C(C)[C@@H]1CC=C2C(=CC[C@]3(C)[C@@H]([C@@H](CCC=C(C)C)C(=O)O)[C@H](O)C[C@@]23C)[C@@]1(C)CCC(=O)O [PORICOIC ACID B] | 0% | 14.3% | 54% | 80.7% | 70% | – |
| CC1=C(/C=C/C(C)=C/C=C/C(C)=C/C=C/C=C(C)/C=C/C=C(C)/C=C/C2=C(C)CCCC2(C)C)C(C)(C)CCC1 | 8.6% | – | – | 100% | – | – |
| C=C(CC[C@@H](C(=O)O)[C@H]1[C@H](O)C[C@@]2(C)C3=CC[C@H]4C(C)(C)[C@@H](O)CC[C@]4(C)C3=CC[C@]12C)C(C)C [DEHYDROTUMULOSIC ACID] | 0% | 22.7% | 64.9% | 90.5% | 70% | – |
| C=C(CC[C@@H](C(=O)O)[C@H]1[C@H](O)C[C@@]2(C)C3=C(CC[C@]12C)[C@@]1(C)CC[C@H](O)C(C)(C)[C@@H]1CC3)C(C)C [TUMULOSIC ACID] | 0% | 22.7% | 64.9% | 90.5% | 70% | – |
